A selection: hits, their analogues and other compounds. The true share with any hit is near 3.5%.
RGS4 act – RGS4 potentiation or activation | HEK293 M3R/inducible RGS4, carbachol calcium flux Fluo4; active compounds read low | B-score at 10 µM | hit rate 0.92% among 310,000 | AID 463111;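 active = B-score of the integrated calcium signal more than 4 SD below the library mean, with starting fluorescence not abnormally high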;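 note: negative B-score means reduced calcium response which marks RGS4 activation or potentiation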
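Reagent: ECmax carbachol challenge; Test system: M3R-expressing HEK293 line, RGS4 induced by doxycycline; Schedule: overnight RGS4 induction, 30 min dye load 37 °C, 20 min compound RT; Detection: calcium dye Fluo4 fluorescence; Read-out: Agonist-evoked peak-minus-minimum fluorescence over baseline, integrated ratio, B score.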
MrgX1 agonist – human MrgX1 receptor agonism, primary screen; Q96LB2; MrgX1-HEK293 cells, Fluo-4 calcium fluorescence, agonist mode; active compounds read high; hit rate 0.44% among 310,000; B-score at 10 µM;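 active = calcium response B-score plate-corrected fluorescence ratio at least 3 library SD, with starting fluorescence B-score inside 5 SD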
Target sequence (Q96LB2 whole entry, looked up): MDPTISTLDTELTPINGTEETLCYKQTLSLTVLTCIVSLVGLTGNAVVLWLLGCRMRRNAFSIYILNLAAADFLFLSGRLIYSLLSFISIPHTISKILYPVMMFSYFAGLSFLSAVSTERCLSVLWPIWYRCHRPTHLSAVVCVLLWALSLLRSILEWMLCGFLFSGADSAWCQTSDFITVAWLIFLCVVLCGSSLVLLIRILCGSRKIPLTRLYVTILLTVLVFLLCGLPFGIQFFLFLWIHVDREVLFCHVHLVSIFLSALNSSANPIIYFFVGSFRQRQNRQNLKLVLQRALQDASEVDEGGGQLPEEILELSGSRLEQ
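Material: MrgX1-expressing HEK293 cells; input: 15,000 cells per well; doses: test compound given as first of three sequential additions; schedule: overnight plating before 1 h dye loading; technique: Fluo-4 NW calcium-flux fluorescence, kinetic read; evaluation: baseline-normalised fluorescence change ratio, B-scored; control set: plate-wise positive and negative controls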
RGS4 block – inhibitors of human RGS4; P49798; HEK293 M3R/RGS4 inducible, Fluo-4 calcium flux; active compounds read high; triggered by carbachol at its EC20; B-score at 10 µM; hit rate 0.45% among 310,000; AID 463165;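 active = B-score, a plate-corrected calcium signal, over three deviations above library mean, with baseline fluorescence within five deviations of library mean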;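 note: RGS4 expression induced by doxycycline in cells with stable M3 receptor; B-score is computed from the integrated fluorescence ratio over baseline after carbachol; higher B-score means a larger calcium signal and so more RGS4 inhibition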
Target sequence (P49798 whole entry, looked up): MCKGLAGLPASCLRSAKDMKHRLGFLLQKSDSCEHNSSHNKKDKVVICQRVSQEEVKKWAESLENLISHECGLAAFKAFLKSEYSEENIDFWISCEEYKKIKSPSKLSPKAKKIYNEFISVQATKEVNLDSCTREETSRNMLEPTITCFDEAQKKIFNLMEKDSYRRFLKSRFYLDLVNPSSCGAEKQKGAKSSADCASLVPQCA
MrgX1 PAM – allosterically activates human MrgX1 receptor signaling; MrgX1-HEK293, Fluo-4 calcium flux, FDSS; active compounds read high; B-score at 10 µM; hit rate 0.63% among 310,000; AID 588675;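 active = plate-corrected calcium response at least 3 library SD above typical, normal starting fluorescence, not activating the receptor alone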;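 note: compound read alongside a low EC10 to EC30 dose of BAM8-22 agonist; peak minus trough fluorescence over baseline measured at the second addition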
MrgX1 antagonist – antagonists of human MrgX1 receptor | Q96LB2 | MRGX1-HEK293 calcium flux, Fluo-4, BAM8-22 antagonism; active compounds read low | B-score at 10 µM | hit rate 1.3% among 310,000;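 active = calcium-response B-score plate-corrected more than 3 library SD below zero, starting fluorescence within 5 deviations, no agonist response on first addition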;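 note: peak minus trough fluorescence over baseline after final BAM8-22 challenge near maximal dose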
MrgX1 antag conf – human MrgX1 receptor antagonism, re-confirmation screen; shares compounds with MrgX1 antagonist; MrgX1-HEK293, BAM8-22 calcium flux, Fluo-4; active compounds read low; remaining BAM8-22 calcium response % of control (active compounds read low), % at 10 µM; hit rate 19% among 2,300; AID 602420;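 active = remaining agonist calcium response no higher than 100% minus 3 SD of agonist-only control wells, with starting fluorescence near control levels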;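 note: agonist BAM8-22 given at a near maximal EC90 to ECmax level; peak minus minimum fluorescence divided by baseline after agonist addition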
HEK293 Ca flux – MrgX1 antagonist counter-screen hit in parental HEK293 cells | hit rate 2% among 4,000 | shares compounds with MrgX1 antagonist | Fluo-4 calcium fluorescence, FDSS | fluorescence ratio F(max-min)/F0 at 10 µM | AID 624111;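 active = duplicate-averaged calcium fluorescence ratio at least three times the standard deviation of buffer wells, a nonspecific response in parental cells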
HEK293 Ca counter – MrgX1 allosteric activator counter-screen hit in parental HEK293 cells | hit rate 0.4% among 4,000 | fluorescence ratio F(max-min)/F0 at 10 µM | parental HEK293 calcium flux, Fluo-4 fluorescence ratio; active compounds read high | shares compounds with MrgX1 antagonist;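 active = calcium fluorescence ratio, averaged over duplicates, at least 3 SD of the buffer-well ratio, meaning a nonspecific response in receptor-free cells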;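 note: untransfected parental HEK293 lacking MrgX1 used as counterscreen for MrgX1 allosteric activators; fluorescence change taken during the second addition on a kinetic imager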
HEK293 Ca cntr2 – counter-screen for MrgX1 activators: effect in parental HEK293 cells. shares compounds with MrgX1 antagonist. Fluo-4 calcium fluorescence (FDSS); active compounds read high. fluorescence ratio F(max-min)/F0 at 10 µM. hit rate 8.7% among 4,000. AID 624115;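 active = calcium fluorescence ratio at least three times the spread of buffer wells, meaning a non-specific response in parental cells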
Starred values were filed as active, the others as inactive.

`COc1ccc(-c2nc(/C=C3\C(C)=Nc4ccccc43)c(O)o2)cc1` gave RGS4 act inactive, MrgX1 agonist inactive, RGS4 block inactive, MrgX1 PAM inactive, MrgX1 antagonist -4.8*, MrgX1 antag conf 59%*, HEK293 Ca flux inactive, HEK293 Ca counter inactive and HEK293 Ca cntr2 inactive.
Screening CCN(CC)c1ccc(C(=O)NC(=S)N2CCN(Cc3ccc4c(c3)OCO4)CC2)cc1 returned RGS4 act inactive, MrgX1 agonist inactive, RGS4 block inactive, MrgX1 PAM inactive, MrgX1 antagonist -5.1*, MrgX1 antag conf inactive, HEK293 Ca flux inactive, HEK293 Ca counter inactive and HEK293 Ca cntr2 inactive.
`Brc1ccc(C2=Nn3c(nnc3-c3cccnc3)SC2)s1` gave RGS4 act inactive, MrgX1 agonist inactive, RGS4 block inactive, MrgX1 PAM inactive and MrgX1 antagonist inactive.
`COc1cc(C(=O)Oc2ccccc2)ccc1OCc1c(C)noc1C` gave RGS4 act inactive, MrgX1 agonist inactive, RGS4 block inactive, MrgX1 PAM inactive, MrgX1 antagonist -6*, MrgX1 antag conf inactive, HEK293 Ca flux inactive, HEK293 Ca counter inactive and HEK293 Ca cntr2 inactive.
`O=C(O)CNC(=O)C(CS)Cc1ccccc1` (stereo not drawn) gave MrgX1 agonist inactive, MrgX1 PAM inactive, MrgX1 antagonist -8.6*, MrgX1 antag conf inactive, HEK293 Ca flux inactive, HEK293 Ca counter inactive and HEK293 Ca cntr2 inactive.
For Cc1ccccc1NC(=O)C(C)OC(=O)c1ccccc1C(=O)N(C)c1ccccc1 (stereo not drawn) the results were RGS4 act inactive, MrgX1 agonist inactive, RGS4 block inactive, MrgX1 PAM inactive, MrgX1 antagonist -5.7*, MrgX1 antag conf inactive, HEK293 Ca flux inactive, HEK293 Ca counter inactive and HEK293 Ca cntr2 inactive.
Screening CC1(C)CC(=O)c2sc(NS(=O)(=O)c3ccc(Cl)cc3)nc2C1 returned RGS4 act inactive, MrgX1 agonist inactive, RGS4 block inactive, MrgX1 PAM inactive and MrgX1 antagonist inactive.
`Cc1cccc(NC(=O)C2CCCN(S(=O)(=O)c3ccc4[nH]c(=O)ccc4c3)C2)c1` (stereo not drawn) gave RGS4 act inactive, MrgX1 agonist inactive, RGS4 block inactive, MrgX1 PAM inactive, MrgX1 antagonist -6.5*, MrgX1 antag conf inactive, HEK293 Ca flux inactive, HEK293 Ca counter inactive and HEK293 Ca cntr2 inactive.
For O=C(CN1CCN(Cc2ccccc2)CC1)Nc1ccc(Cl)cc1 the results were RGS4 act inactive, MrgX1 agonist inactive, RGS4 block inactive, MrgX1 PAM inactive and MrgX1 antagonist inactive.
For Cc1nc(Cl)c(C(=O)NC(C)(C)C)c(C)c1Cl the results were RGS4 act inactive, MrgX1 agonist inactive, RGS4 block inactive, MrgX1 PAM inactive, MrgX1 antagonist -9.4*, MrgX1 antag conf inactive, HEK293 Ca flux inactive, HEK293 Ca counter inactive and HEK293 Ca cntr2 inactive.
Screening CC(NC(=O)c1cc(-c2ccncc2)nc2ccc(Br)cc12)C1CCCO1 (stereo not drawn) returned RGS4 act inactive, MrgX1 agonist inactive, RGS4 block inactive, MrgX1 PAM inactive and MrgX1 antagonist inactive.
COc1ccc(N(CC(=O)O)S(=O)(=O)c2cccnc2)cc1 was read as RGS4 act inactive, MrgX1 agonist inactive, RGS4 block inactive, MrgX1 PAM inactive, MrgX1 antagonist -6.8*, MrgX1 antag conf inactive, HEK293 Ca flux inactive, HEK293 Ca counter inactive and HEK293 Ca cntr2 inactive.
Cc1nnc(Oc2ccccc2F)c2ccccc12 was read as RGS4 act inactive, MrgX1 agonist inactive, RGS4 block inactive, MrgX1 PAM inactive, MrgX1 antagonist -6*, MrgX1 antag conf 85%*, HEK293 Ca flux inactive, HEK293 Ca counter inactive and HEK293 Ca cntr2 inactive.
`COc1cc(OC)cc(C(=O)N[C@H](C(=O)OCC(=O)Nc2sccc2C#N)C(C)C)c1` gave RGS4 act inactive, MrgX1 agonist inactive, RGS4 block inactive, MrgX1 PAM inactive and MrgX1 antagonist inactive.
`Cc1ccc(S(=O)(=O)NCC(c2ccco2)N2CCc3ccccc32)cc1` (stereo not drawn) gave RGS4 act inactive, MrgX1 agonist inactive, RGS4 block inactive, MrgX1 PAM inactive, MrgX1 antagonist -5.6*, MrgX1 antag conf inactive, HEK293 Ca flux inactive, HEK293 Ca counter inactive and HEK293 Ca cntr2 inactive.
`COc1ccccc1NC(=O)NCCN1C(=O)C2C3C=CC(C3)C2C1=O` (stereo not drawn) gave RGS4 act inactive, MrgX1 agonist inactive, RGS4 block inactive, MrgX1 PAM inactive, MrgX1 antagonist -7.6*, MrgX1 antag conf inactive, HEK293 Ca flux inactive, HEK293 Ca counter inactive and HEK293 Ca cntr2 inactive.
Cc1cc(N=Nc2ccccc2C(=O)O)c(C)c(C)c1O was read as RGS4 act inactive, MrgX1 agonist inactive, RGS4 block inactive, MrgX1 PAM inactive, MrgX1 antagonist -6.9*, MrgX1 antag conf inactive, HEK293 Ca flux inactive, HEK293 Ca counter inactive and HEK293 Ca cntr2 inactive.
CCN=C1SC(C(=O)Nc2ccc(Cl)c(Cl)c2)CC(=O)N1CC (stereo not drawn) was read as RGS4 act inactive, MrgX1 agonist inactive, RGS4 block inactive, MrgX1 PAM inactive and MrgX1 antagonist inactive.
`O=C(CSc1nnc(Cc2ccc3c(c2)OCO3)n1C1CCCCC1)NC1CCCC1` gave RGS4 act inactive, MrgX1 agonist inactive, RGS4 block inactive, MrgX1 PAM inactive and MrgX1 antagonist inactive.
For CN(c1ccccc1C(=O)Nc1ccccc1-c1ccccc1)S(C)(=O)=O the results were RGS4 act inactive, MrgX1 agonist inactive, RGS4 block inactive, MrgX1 PAM inactive and MrgX1 antagonist inactive.
CCOC(=O)N1CCC(NC(=O)CS(=O)(=O)Cc2nc(-c3ccccc3C)oc2C)CC1 was read as RGS4 act inactive, MrgX1 agonist inactive, RGS4 block inactive, MrgX1 PAM inactive, MrgX1 antagonist -5.3*, MrgX1 antag conf inactive, HEK293 Ca flux inactive, HEK293 Ca counter inactive and HEK293 Ca cntr2 inactive.

High-throughput results deposited in PubChem by Johns Hopkins Ion Channel Center.
